Series [1] concerns Mus musculus. As to the kind of experiment: Percentage increase in life span of L1210 leukemia implanted mice at a dose of 200 mg/kg. The series is classed as functional. In short, it runs like this: (§1)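 Female CD2F1 mice, 10–12 weeks old, inoculated ip on day 0 with 10⁵ L1210 leukemia cells. Test agent dissolved in sterile saline immediately before use and given as a single ip dose on day 1 at 0.01 mL/g body weight. Groups of 6–8 treated and 18–24 control mice, following NCI screening protocol. Read-out is % increase in life span, with survivors noted at day 60.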

Series [2] has as its system Mus musculus. As to the kind of experiment: Percentage increase in life span of L1210 leukemia implanted mice at a dose of 100 mg/kg. It is filed as functional. Summed up:
as §1

Series [3] deals with Mus musculus. Description: Percentage increase in life span of L1210 leukemia implanted mice at a dose of 300 mg/kg. It is filed as functional. In short, it runs like this: as §1
In series [4] the test system is Mus musculus. Description: Percentage increase in life span of L1210 leukemia implanted mice at a dose of 60 mg/kg. It is filed as functional. In short, it runs like this: as §1
Series [5] is filed under the species Mus musculus. Description: Effective dose that causes 50% increase in life span of mice. The series is classed as functional. In short, it runs like this:
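In L1210-bearing mice, ip dosing was run on day 1 across 4–6 dose levels giving 15–100% ILS, with six mice per dose. ED50 (dose giving 50% ILS) was obtained per experiment by linear regression of dose against %ILS. Values are reported as mean ± SD over the number of experiments.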

For series [6], the system named is Mus musculus. As to the kind of experiment: Percentage increase in life span of L1210 leukemia implanted mice at a dose of 150 mg/kg. The series is classed as functional. Summed up:
as §1

Series [7] relates to Mus musculus. As to the kind of experiment: Percentage increase in life span of L1210 leukemia implanted mice at a dose of 400 mg/kg. The series is classed as functional. In short, it runs like this:
as §1

Series [8] can be described thus: Lethal dose to kill 50% of the mice after single ip injection to healthy female CD2F1 mice. It is filed as toxicity, organism-based. The note with it: CD2F1, mouse, in vivo. Summed up: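 Healthy female CD2F1 mice received a single ip injection at 5–6 dose levels spanning 0–100% mortality, with 10 or 15 animals per group. Deaths were followed for 21 days. LD50 and 95% confidence limits were calculated by probit analysis.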

Series [9] deals with Mus musculus. Description: Percentage increase in life span of L1210 leukemia implanted mice at a dose of 500 mg/kg. The series is classed as functional. Summed up: as §1
Series [10] concerns Mus musculus. As to the kind of experiment: Percentage increase in life span of L1210 leukemia implanted mice at a dose of 120 mg/kg. It is filed as functional. Summed up:
as §1

The subject of series [11] is Mus musculus. As to the kind of experiment: Percentage increase in life span of L1210 leukemia implanted mice at a dose of 30-180 mg/kg; value range is 0-12. It is filed as functional. In short, it runs like this: as §1
For series [12], the system named is Mus musculus. Description: Percentage increase in life span of L1210 leukemia implanted mice at a dose of 15-60 mg/kg. The series is classed as functional. In short, it runs like this: as §1
Series [13] concerns Mus musculus. Description: Percentage increase in life span of L1210 leukemia implanted mice at a dose of 30-180 mg/kg. The series is classed as functional. In short, it runs like this:
as §1

Series [14] has as its system Mus musculus. As to the kind of experiment: Percentage increase in life span of L1210 leukemia implanted mice at a dose of 80 mg/kg. It is filed as functional. In short, it runs like this: as §1
Series [15] has as its system Mus musculus. Description: Percentage increase in life span of L1210 leukemia implanted mice at a dose of […] 50 mg/kg. It is filed as functional. Summed up:
as §1

Series [16] concerns Mus musculus. As to the kind of experiment: Percentage increase in life span of L1210 leukemia implanted mice at a dose of 600 mg/kg. The series is classed as functional. In short, it runs like this:
as §1

The test system of series [17] is Mus musculus. As to the kind of experiment: Percentage increase in life span of L1210 leukemia implanted mice at a dose of 180 mg/kg. The series is classed as functional. In short, it runs like this:
as §1

The values below come from ChEMBL document CHEMBL1123954, “Synthesis and antitumor activity of analogues of ifosfamide modified in the N-(2-chloroethyl) group” (J Med Chem, 1988).

In general, ED50 refers to the midpoint of the dose-response relation. A low value points to an effect at a small dose. The LD50 is the dose expected to kill half of the subjects tested. The low end stands for a more toxic substance, the high end for a less toxic substance.

A value given as a limit tells only on which side of the number the result lay.

`O=[P@@]1(NCCBr)OCCCN1CCCl`: the ILS at 200 mg/kg in [1] was greater than 550%. Also, the ILS at 100 mg/kg in series [2] is greater than 550%. In addition, the ILS at 300 mg/kg in series [3] was greater than 350%. Also, the ILS at 60 mg/kg in series [4] stood at 140%. For the same compound, in series [5], the median effective dose (ED50) was determined as 27.7 mg/kg. Moreover, in series [6], the ILS at 150 mg/kg was greater than 550%. Moreover, in series [7], the ILS at 400 mg/kg is 62%. The compound further displayed an LD50 in series [8] of 368 mg/kg.

On to `O=[P@]1(NCCBr)OCCCN1CCCl`, for which the ILS at 200 mg/kg in series [1] is greater than 550%. The ILS at 300 mg/kg in series [3] was greater than 550%. For the same compound, the ILS at 500 mg/kg in [9] worked out at 206%. The compound further registered an ED50 in series [5] of 66.2 mg/kg. In addition, the ILS at 150 mg/kg in [6] is greater than 500%. For the same compound, the ILS at 120 mg/kg in series [10] is 114%. In addition, the ILS at 400 mg/kg in series [7] is greater than 550%. The compound also registered an LD50 in [8] of 541 mg/kg.

For the compound `O=P(OCCNP1(=O)OCCCN1CCCl)(OCc1ccccc1)OCc1ccccc1` (stereo not given), the ILS in series [11] worked out at 0%.

For `CCOP(=O)(OCC)OCCNP1(=O)OCCCN1CCCl` (stereo not given), the ILS in [11] came out at 0%.

`O=P1(NCCF)OCCCN1CCCl` (stereo not given): the ILS at 200 mg/kg in series [1] was -40%. In addition, in [2], the ILS at 100 mg/kg is -40%. The ILS in [12] was determined as 10%.

Regarding `Cc1ccc(S(=O)(=O)OCCNP2(=O)OCCCN2CCCl)cc1` (stereo not given), in series [13], the ILS is listed as 13%.

On to `O=P1(NCCBr)OCCCN1CCCl` (stereo not given), for which, in series [1], the ILS at 200 mg/kg is greater than 550%. Besides, in series [14], the ILS at 80 mg/kg was 110%. The ILS at 100 mg/kg in [2] is greater than 430%. Further, in series [15], the ILS at 50 mg/kg was determined as 74%. Further, the ILS at 300 mg/kg in series [3] is greater than 550%. In [4], the ILS at 60 mg/kg was 88%. In series [5], the ED50 was 36.2 mg/kg. The ILS at 150 mg/kg in [6] is greater than 550%. Also, the ILS at 400 mg/kg in series [7] came to 500%. The median lethal dose (LD50) in series [8] was 470 mg/kg.

Take `CC(=O)OCCNP1(=O)OCCCN1CCCl` (stereo not given): in [13], the ILS came out at 13%.

Turning to `O=P1(N(CCCl)CCCl)NCCCO1` (stereo not given) [CYCLOPHOSPHAMIDE ANHYDROUS], the ILS at 200 mg/kg in [1] was greater than 550%. For the same compound, in [3], the ILS at 300 mg/kg was greater than 550%. In [5], this compound came in with an ED50 of 90.6 mg/kg. The ILS at 150 mg/kg in series [6] is 89%. In addition, the ILS at 120 mg/kg in series [10] was 86%. For the same compound, the ILS at 400 mg/kg in series [7] is greater than 425%. Besides, the LD50 in series [8] is 445 mg/kg.

`O=P1(NCCCl)OCCCN1CCCl` (stereo not given) [IFOSFAMIDE]: the ILS at 200 mg/kg in [1] is greater than 350%. For the same compound, in series [16], the ILS at 600 mg/kg was greater than 480%. In addition, the ILS at 180 mg/kg in [17] was greater than 250%. The ILS at 300 mg/kg in series [3] is greater than 400%. For the same compound, in [9], the ILS at 500 mg/kg was greater than 500%. The same compound came in with an ED50 in series [5] of 88.6 mg/kg. Besides, the ILS at 150 mg/kg in [6] worked out at 123%. Besides, the ILS at 120 mg/kg in [10] was 74%. Besides, the ILS at 400 mg/kg in series [7] was greater than 500%. Besides, in series [8], the LD50 was determined as 679 mg/kg.
